Experimental data published in PMC8504815 (Clinical and Translational Science, 2021).
“Also recorded” adds a separate entry of the source.

Tests used:
skin prick test wheal = assay: Skin prick test; format: in vivo, human; settings: MAD
Summary of the method: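 MAD subjects with atopic diathesis had skin prick tests to known allergens from 7 undiluted allergens (pollens, house dust mite, cat and horse dander). Tests were done at day −1, day 1 predose/2/8 h, day 2 predose and day 12 predose/8/24/96 h. Wheal diameter was the mean of the longest and perpendicular diameters. The predose average (day −1 and day 1) was compared with the average of all 7 postdose tests.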

[1] = Blood pharmacokinetics, single ascending dose; format: in vivo, human
Summary of the method: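 Ten cohorts of 8 healthy adults aged 18–65 were randomized 3:1 to one fasted oral dose (0.5–600 mg) or placebo, double-blind. Blood was taken predose and at protocol timepoints up to day 8, and drug was measured by validated LC-MS/MS. Dose proportionality used regression of log Cmax and AUC on log dose, giving the slope with 90% CI.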

Safety and tolerability = format: in vivo, human; settings: for dose-limiting toxicity: up to highest dose tested
[2] = Blood pharmacokinetics, multiple ascending dose; format: in vivo, human; settings: for CLss/F: apparent total body clearance from blood at steady state; for CLss/F / AUC(0-t) / Cmax: mean (SD); for half-life: terminal half-life; for half-life / Tmax: median (minimum-maximum)
Summary of the method: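 Fasted healthy subjects with asymptomatic atopic diathesis were randomized 3:1 to oral drug or placebo, q.d. or b.i.d., through day 12. Blood was sampled predose and to 24 h on day 1 (b.i.d. to 12 h), then at trough and 2 h postdose. Urine was also collected. Assay was LC-MS/MS. Log Cmax/AUC was regressed on log dose (slope, 90% CI).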

basophils = assay: Basophil activation; format: in vivo, human; settings: for trough inhibition of CD203c: day 12; for inhibition of CD203c+ basophils, peak: 8 h on day 1
Summary of the method: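 Heparinized whole blood was drawn at set timepoints from MAD subjects (healthy, asymptomatic atopic diathesis; oral q.d. or b.i.d.). It was stimulated ex vivo with anti-IgE for 25 minutes at 37°C/5% CO₂. CD63+ and CD203c+ basophils were counted as a percentage by flow cytometry and expressed as % inhibition versus baseline. Subjects with baseline CD63+ stimulation below 10% were excluded.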

[3] = statement in discussion, no value or reference printed; cited from earlier work
BTK = BTK (Homo sapiens, UniProt Q06187); assay: BTK occupancy in blood; format: in vivo
Chain of BTK (Q06187 whole entry): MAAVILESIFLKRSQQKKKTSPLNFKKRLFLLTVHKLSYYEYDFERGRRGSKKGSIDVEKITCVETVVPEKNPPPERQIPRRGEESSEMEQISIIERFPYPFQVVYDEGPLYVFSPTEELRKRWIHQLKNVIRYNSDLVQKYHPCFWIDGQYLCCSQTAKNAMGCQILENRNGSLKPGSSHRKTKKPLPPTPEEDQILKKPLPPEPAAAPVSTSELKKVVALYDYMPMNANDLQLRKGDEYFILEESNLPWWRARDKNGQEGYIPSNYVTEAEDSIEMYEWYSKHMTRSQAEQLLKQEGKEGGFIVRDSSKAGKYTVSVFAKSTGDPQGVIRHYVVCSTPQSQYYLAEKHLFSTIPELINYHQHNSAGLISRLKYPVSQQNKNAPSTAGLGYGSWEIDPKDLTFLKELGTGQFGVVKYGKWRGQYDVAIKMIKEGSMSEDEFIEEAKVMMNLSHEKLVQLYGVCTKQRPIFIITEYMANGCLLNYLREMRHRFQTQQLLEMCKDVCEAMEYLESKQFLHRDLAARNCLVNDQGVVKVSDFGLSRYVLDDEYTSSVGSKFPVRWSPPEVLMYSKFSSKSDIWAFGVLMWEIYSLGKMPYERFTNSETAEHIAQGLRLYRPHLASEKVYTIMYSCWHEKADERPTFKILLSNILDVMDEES

Food effect = format: in vivo, human; settings: for MRT: mean (SD)
[4] = human, whole blood, oral, 100 mg, MAD 100 mg b.i.d., Day 1
[5] = human, whole blood, oral, 100 mg, MAD 100 mg b.i.d., Day 12
[6] = human, whole blood, oral, 200 mg, MAD 200 mg b.i.d., Day 12
[7] = human, whole blood, oral, 600 mg, MAD 600 mg q.d., Day 1

For `C=CC(=O)N(C)CCOc1c(N)ncnc1-c1cc(F)cc(NC(=O)c2ccc(C3CC3)cc2F)c1C` [Remibrutinib], the “skin prick test (SPT) inhibition” value (skin prick test wheal; day 12 predose, >=100 mg q.d.) was “Near complete”, the “average decrease in wheal size (SPT)” value (skin prick test wheal; doses >=100 mg q.d., across all tests, subjects with atopic diathesis) was ~ 3 mm and the “dose proportionality of Cmax, AUCinf, AUClast over the full dose range” value ([1]; SAD cohorts) was “not demonstrated”. The half-life ([1]; human, whole blood, oral) was 1 to 2 h, the Tmax ([1]; human, whole blood, po) was 0.5 to 1.25 h and the hematomas (Safety and tolerability; 100 mg MAD cohort, after trauma / vessel puncture, resolved spontaneously) was “two hematomas”. For the same compound, the self-limiting epistaxis (Safety and tolerability; 600 mg MAD group, both had history of repeated epistaxis) was “Two subjects”, the “headache (most common AE)” value (Safety and tolerability; FE cohort, 2/12) was 16.7% and the “Subjects with at least 1 AE” value (Safety and tolerability; FE cohort, 7 of 12 subjects) was 58.3%. For the same compound, the “incidence of AEs” value (Safety and tolerability; FE cohort, fasted condition) was 16.7%, the “incidence of AEs” value (Safety and tolerability; FE cohort, fed condition) was 50% and the “AE severity: Mild” value (Safety and tolerability; Food effect cohort, N = 12) was 7 (58.3) n (%). The “AE severity: Moderate” value (Safety and tolerability; Food effect cohort, N = 12) was 1 (8.3) n (%), the Headache (Safety and tolerability; Food effect cohort, N = 12) was 2 (16.7) n (%) and the Nasopharyngitis (Safety and tolerability; Food effect cohort, N = 12) was 1 (8.3) n (%). The “Study drug-related AEs” value (Safety and tolerability; Food effect cohort, N = 12) was 3 (25.0) n (%), the “Subjects with at least 1 AE” value (Safety and tolerability; Food effect cohort, N = 12) was 7 (58.3) n (%) and the “subjects with AEs suspected to be related to the study drug” value (Safety and tolerability; MAD cohorts, 5/48) was 10.4%. For the same compound, the “incidence of AEs (subjects with at least 1 AE)” value (Safety and tolerability; MAD cohorts, 24 subjects on remibrutinib) was 50.0%, the “AE severity: Mild” value (Safety and tolerability; MAD cohorts, all doses, N = 48) was 22 (45.8) n (%) and the “AE severity: Moderate” value (Safety and tolerability; MAD cohorts, all doses, N = 48) was 5 (10.4) n (%). The “AE severity: Severe” value (Safety and tolerability; MAD cohorts, all doses, N = 48) was 1 (2.1) n (%), the Headache (Safety and tolerability; MAD cohorts, all doses, N = 48) was 5 (10.4) n (%) and the Nasopharyngitis (Safety and tolerability; MAD cohorts, all doses, N = 48) was 3 (6.3) n (%). For the same compound, the “Study drug-related AEs” value (Safety and tolerability; MAD cohorts, all doses, N = 48) was 5 (10.4) n (%), the “Subjects with at least 1 AE” value (Safety and tolerability; MAD cohorts, all doses, N = 48) was 24 (50.0) n (%) and the Toothache (Safety and tolerability; MAD cohorts, all doses, N = 48) was 1 (2.1) n (%). The AEs reported (Safety and tolerability; SAD 100 and 200 mg cohorts) was “No AEs”, the “Subjects with at least 1 AE” value (Safety and tolerability; SAD cohorts, 17 subjects on remibrutinib) was 28.3% and the “AE severity: Mild” value (Safety and tolerability; SAD cohorts, all doses, N = 60) was 16 (26.7) n (%). For the same compound, the “AE severity: Moderate” value (Safety and tolerability; SAD cohorts, all doses, N = 60) was 1 (1.7) n (%), the Headache (Safety and tolerability; SAD cohorts, all doses, N = 60) was 6 (10.0) n (%) and the Nasopharyngitis (Safety and tolerability; SAD cohorts, all doses, N = 60) was 4 (6.7) n (%). For the same compound, the “Study drug-related AEs” value (Safety and tolerability; SAD cohorts, all doses, N = 60) was 7 (11.7) n (%), the “Subjects with at least 1 AE” value (Safety and tolerability; SAD cohorts, all doses, N = 60) was 17 (28.3) n (%) and the “subjects with AEs suspected to be related to the study drug” value (Safety and tolerability; SAD cohorts, all on remibrutinib, of 80 subjects) was 7 subjects. The “changes in hematology, biochemistry, urinalysis parameters (vital signs, ECG)” value (Safety and tolerability; all cohorts) was “No clinically significant changes”, the dose-limiting toxicity (Safety and tolerability; all doses) was “without any dose‐limiting toxicity” and the dose-limiting toxicity (Safety and tolerability; all doses, listed as remibrutinib) was “No dose‐limiting toxicity”. The tolerability (Safety and tolerability; all evaluated doses, up to 600 mg oral) was “well‐tolerated”, the SAEs or deaths (Safety and tolerability; any cohort, overall summary) was “No SAEs or deaths” and the risk of bleeding (Safety and tolerability; any dose, bruising log and coagulation testing) was “no increased risk of bleeding”. For the same compound, the CLss/F ([2]; MAD 100 mg b.i.d., Day 12) was 255 (153) L/h, the CLss/F ([2]; MAD 100 mg q.d., Day 12) was 198 (88.7) L/h and the CLss/F ([2]; MAD 200 mg b.i.d., Day 12) was 267 (126) L/h. For the same compound, the CLss/F ([2]; MAD 400 mg q.d., Day 12) was 366 (150) L/h, the CLss/F ([2]; MAD 600 mg q.d., Day 12) was 521 (131) L/h and the “dose proportional increases of Cmax and AUC over the full dose range” value ([2]; MAD cohorts) was “not observed”. For the same compound, the time to steady-state ([2]; MAD cohorts) was “third day of dosing”, the “direct renal excretion, contribution to total apparent blood clearance” value ([2]; across doses in all MAD cohorts, urine) was ~ 1% and the AUC(0-t) ([2]; human, whole blood, oral, 100 mg, AUC0–12 h, MAD 100 mg b.i.d., Day 12) was 496 ng·h/mL. For the same compound, the AUC(0-t) ([2]; human, whole blood, oral, 100 mg, AUC0–24 h, MAD 100 mg q.d., Day 12) was 485 ng·h/mL, the AUC(0-t) ([2]; human, whole blood, oral, 100 mg, AUClast, MAD 100 mg b.i.d., Day 12) was 518 ng·h/mL and the Cmax [2, 4] was 180 ng/mL. For the same compound, the Cmax [2, 5] was 306 ng/mL, the half-life ([2]; human, whole blood, oral, 100 mg, T1/2, MAD 100 mg b.i.d., Day 12) was 2.84 h and the Tmax [2, 4] was 1.5 h. The Tmax [2, 5] was 0.775 h, the AUC(0-t) ([2]; human, whole blood, oral, 200 mg, AUC0–12 h, MAD 200 mg b.i.d., Day 1) was 464 ng·h/mL and the AUC(0-t) ([2]; human, whole blood, oral, 200 mg, AUC0–12 h, MAD 200 mg b.i.d., Day 12) was 890 ng·h/mL. For the same compound, the AUC(0-t) ([2]; human, whole blood, oral, 200 mg, AUClast, MAD 200 mg b.i.d., Day 1) was 464 ng·h/mL, the Cmax ([2]; human, whole blood, oral, 200 mg, MAD 200 mg b.i.d., Day 1) was 236 ng/mL and the Cmax [2, 6] was 347 ng/mL. The half-life ([2]; human, whole blood, oral, 200 mg, T1/2, MAD 200 mg b.i.d., Day 12) was 12.4 h, the Tmax [2, 6] was 0.992 h and the AUC(0-t) ([2]; human, whole blood, oral, 400 mg, AUC0–24 h, MAD 400 mg q.d., Day 1) was 977 ng·h/mL. For the same compound, the AUC(0-t) ([2]; human, whole blood, oral, 600 mg, AUC0–24 h, MAD 600 mg q.d., Day 1) was 1080 ng·h/mL, the AUC(0-t) ([2]; human, whole blood, oral, 600 mg, AUC0–24 h, MAD 600 mg q.d., Day 12) was 1230 ng·h/mL and the Cmax [2, 7] was 550 ng/mL. The Tmax [2, 7] was 0.75 h, the MRT ([2]; human, whole blood, oral, mean residence time (MRT), multiple doses (q.d. and b.i.d.), overall statement) was less than 3 h and the “mean residence time (MRT)” value ([2]; multiple doses (q.d. and b.i.d.), overall statement) was ~ 3 h. The “number of doses to steady state” value ([2]; overall statement in discussion) was “less than 5 doses”, the “accumulation with multiple doses” value ([2]; q.d. and b.i.d. dosing) was “no pronounced accumulation; also recorded: no marked accumulation” and the “trough level inhibition of CD63” value (basophils; MAD 10 mg q.d., last day of dosing) was 80%. For the same compound, the “trough inhibition of CD203c” value (basophils; MAD 100 mg b.i.d.) was 63%, the “inhibition of CD203c+ basophils, peak” value (basophils; MAD 200 mg b.i.d.) was 81.8% and the “trough inhibition of CD203c” value (basophils; MAD 200 mg b.i.d.) was 67%. For the same compound, the “inhibition of CD203c+ basophils, peak” value (basophils; MAD 400 mg q.d.) was 84%, the “inhibition of blood basophil activation (CD63 expression)” value (basophils; MAD daily dose >=50 mg, day 1-12 incl. day 12 predose) was “Near complete; also recorded: Full inhibition” and the “basophil inhibition (CD63 expression)” value (basophils; SAD 60 mg, after 24 h) was roughly 90%. The “inhibition of CD203c basophil activation marker” value (basophils; SAD 200 mg cohort, at 8 h) was “up to 79.4%”, the “basophil inhibition (CD63 expression)” value (basophils; SAD, doses >=100 mg) was “almost complete inhibition” and the solubility [3] was “low solubility”. The “BTK occupancy in blood” value (BTK; MAD, doses >=50 mg, over the measured dosing period, complete = >95%) was “maintained complete BTK occupancy”, the “BTK occupancy in blood” value (BTK; SAD, lowest dose of 0.5 mg) was “no BTK occupancy” and the “lowest dose showing both complete BTK occupancy and almost complete basophil inhibition” value (BTK; single dose) was 30 mg. The “Delay of median Tmax, fed vs fasted” value (Food effect; 60 mg single dose, standardized high-fat breakfast) was ~ 2 h, the “Cmax geometric mean ratio (fed vs fasted)” value (Food effect; 60 mg single dose, 90% CI 0.638-1.01) was 0.801 and the “AUClast geometric mean ratio (fed vs fasted)” value (Food effect; 60 mg single dose, 90% CI 1.14-1.47) was 1.30. The “effect of food intake on exposure” value (Food effect; 60 mg, fed vs fasted) was “no clinically relevant effect”, the MRT (Food effect; human, whole blood, oral, 60 mg, 60 mg single dose, Fasted) was 2.29 ± 0.72 h and the MRT (Food effect; human, whole blood, oral, 60 mg, 60 mg single dose, Fed) was 4.17 ± 1.2 h. The Tmax (Food effect; human, whole blood, oral, 60 mg, Tmax, 60 mg single dose, Fed, median (min-max)) was 2.78 h.
